# ChEMBL document CHEMBL2062469, “1-(2-Mercaptobenzenesulfonyl)-3-hydroxyguanidines--novel potent antiproliferatives, synthesis and in vitro biological activity” (2012)
# Key:
# Format in all cases: functional
# NCI-H226 = test: Cytostatic activity against human NCI-H226 cells
# Method in brief: (§1)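 NCI-60 human tumor cell line screen run by the US National Cancer Institute under the NIH Developmental Therapeutics Program protocol. A single-dose prescreen at 10 µM came first. Selected compounds then went into the 5-dose assay. Cytostatic activity is reported as GI50 (µM).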
# Hs-578T = test: Cytostatic activity against human Hs 578T cells; method in brief: as §1
# DU-145 = test: Cytostatic activity against human DU145 cells; method in brief: as §1
# SF-539 = test: Cytostatic activity against human SF539 cells; method in brief: as §1
# UO-31 = test: Cytostatic activity against human UO31 cells
# Method in brief: (§2)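 Human tumour cell lines from the NCI-60 panel, tested at the US National Cancer Institute under the NIH Developmental Therapeutics Program protocol. A single-dose prescreen at 10 µM came first. Selected compounds then went to a 5-dose assay, which gave GI50 and TGI values in µM.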
# SF-295 = test: Cytostatic activity against human SF295 cells; method in brief: as §1
# SK-MEL-28 = test: Cytostatic activity against human SK-MEL-28 cells; method in brief: as §1
# HCC 2998 = test: Cytostatic activity against human HCC2998 cells; method in brief: as §1
# HCT-116 = test: Cytostatic activity against human HCT116 cells; method in brief: as §1
# HCT-15 = test: Cytostatic activity against human HCT15 cells; method in brief: as §1
# HT-29 = test: Cytostatic activity against human HT-29 cells; method in brief: as §1
# Malme-3M = test: Cytostatic activity against human MALME-3M cells; method in brief: as §1
# SK-MEL-2 = test: Cytostatic activity against human SK-MEL-2 cells; method in brief: as §1
# SNB-19 = test: Cytostatic activity against human SNB19 cells; method in brief: as §1
# OVCAR-4 = test: Cytostatic activity against human OVCAR4 cells; method in brief: as §1
# TK-10 = test: Cytostatic activity against human TK10 cells; method in brief: as §2
# SN12C = test: Cytostatic activity against human SN12C cells; method in brief: as §1
# MDA-MB-231 = test: Cytostatic activity against human MDA-MB-231/ATCC cells; method in brief: as §1
# SR = test: Cytostatic activity against human SR cells; method in brief: as §2
# EKVX = test: Cytostatic activity against human EKVX cells; method in brief: as §1
# CCRF-CEM = test: Cytostatic activity against human CCRF-CEM cells; method in brief: as §1
# OVCAR-3 = test: Cytostatic activity against human OVCAR3 cells; method in brief: as §1
# MDA-MB-468 = test: Cytostatic activity against human MDA-MB-468 cells; method in brief: as §1
# MCF7 = test: Cytostatic activity against human MCF7 cells; method in brief: as §1
# UACC-62 = test: Cytostatic activity against human UACC62 cells; method in brief: as §2
# T47D = test: Cytostatic activity against human T47D cells; method in brief: as §2
# COLO 205 = test: Cytostatic activity against human COLO205 cells; method in brief: as §1
# RXF 393 = test: Cytostatic activity against human RXF393 cells; method in brief: as §1
# UACC-257 = test: Cytostatic activity against human UACC257 cells; method in brief: as §2
# K562 = test: Cytostatic activity against human K562 cells; method in brief: as §1
# ACHN = test: Cytostatic activity against human ACHN cells; method in brief: as §1
# U-251 = test: Cytostatic activity against human U251 cells; method in brief: as §2
# SK-MEL-5 = test: Cytostatic activity against human SK-MEL-5 cells; method in brief: as §1
# OVCAR-5 = test: Cytostatic activity against human OVCAR5 cells; method in brief: as §1
# CAKI-1 = test: Cytostatic activity against human Caki1 cells; method in brief: as §1
# LOX IMVI = test: Cytostatic activity against human LOXIMVI cells; method in brief: as §1
# NCI-H322M = test: Cytostatic activity against human NCI-H322M cells; method in brief: as §1
# M14 = test: Cytostatic activity against human M14 cells; method in brief: as §1
# HOP-62 = test: Cytostatic activity against human HOP62 cells; method in brief: as §1
# OVCAR-8 = test: Cytostatic activity against human OVCAR8 cells; method in brief: as §1
# [1] = Cytostatic activity against human […] cells; method in brief: as §1
# SF-268 = test: Cytostatic activity against human SF268 cells; method in brief: as §1
# HL-60(TB) = test: Cytostatic activity against human HL-60(TB) cells
# Method in brief: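 NCI-60 panel screen run per the NIH Developmental Therapeutics Program protocol. Agents first went through a one-dose test at 10 µM. Selected compounds were then run in a 5-dose assay, from which GI50 and TGI values were derived.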
# MDA-MB-435 = test: Cytostatic activity against human MDA-MB-435 cells; method in brief: as §1
# NCI-H460 = test: Cytostatic activity against human NCI-H460 cells; method in brief: as §1
# NCI-H23 = test: Cytostatic activity against human NCI-H23 cells; method in brief: as §1
# IGROV-1 = test: Cytostatic activity against human IGROV1 cells; method in brief: as §1
# SW-620 = test: Cytostatic activity against human SW620 cells; method in brief: as §2
# NCI-H522 = test: Cytostatic activity against human NCI-H522 cells; method in brief: as §1
# HOP-92 = test: Cytostatic activity against human HOP92 cells; method in brief: as §1
# A498 = test: Cytostatic activity against human A498 cells; method in brief: as §1
# A549 = test: Cytostatic activity against human A549/ATCC cells; method in brief: as §1
# KM12 = test: Cytostatic activity against human KM12 cells; method in brief: as §1
# PC-3 = test: Cytostatic activity against human PC3 cells; method in brief: as §1
# MOLT-4 = test: Cytostatic activity against human MOLT4 cells; method in brief: as §1
# SNB-75 = test: Cytostatic activity against human SNB75 cells; method in brief: as §2
# NCI/ADR-RES = test: Cytostatic activity against human NCI-ADR-RES cells; method in brief: as §1
structure (smiles),measurement,setting,value
N=C(NO)NS(=O)(=O)c1cc(-c2nnc(-c3ccc(Cl)cc3)s2)c(Cl)cc1SCc1ccccc1,GI50,NCI-H226,2.07 µM
same,TGI,NCI-H226,4.05 µM
same,GI50,Hs-578T,2.51 µM
same,TGI,Hs-578T,7.26 µM
same,GI50,DU-145,1.73 µM
same,TGI,DU-145,3.1 µM
same,GI50,SF-539,1.97 µM
same,TGI,SF-539,3.9 µM
same,GI50,UO-31,1.99 µM
same,TGI,UO-31,4.68 µM
same,GI50,SF-295,2.21 µM
same,TGI,SF-295,4.65 µM
same,GI50,SK-MEL-28,1.91 µM
same,TGI,SK-MEL-28,3.47 µM
same,GI50,HCC 2998,1.81 µM
same,TGI,HCC 2998,3.42 µM
same,GI50,HCT-116,1.56 µM
same,TGI,HCT-116,3.11 µM
same,GI50,HCT-15,1.57 µM
same,TGI,HCT-15,3.17 µM
same,GI50,HT-29,1.67 µM
same,TGI,HT-29,3.13 µM
same,GI50,Malme-3M,1.96 µM
same,TGI,Malme-3M,4.03 µM
same,GI50,SK-MEL-2,1.75 µM
same,TGI,SK-MEL-2,3.5 µM
same,GI50,SNB-19,1.74 µM
same,TGI,SNB-19,3.42 µM
same,GI50,OVCAR-4,1.65 µM
same,TGI,OVCAR-4,4.01 µM
same,GI50,TK-10,1.87 µM
same,TGI,TK-10,3.43 µM
same,GI50,SN12C,1.67 µM
same,TGI,SN12C,3.2 µM
same,GI50,MDA-MB-231,2.07 µM
same,TGI,MDA-MB-231,4.79 µM
same,GI50,SR,1.45 µM
same,TGI,SR,4.2 µM
same,GI50,EKVX,1.99 µM
same,TGI,EKVX,4.12 µM
same,GI50,CCRF-CEM,0.84 µM
same,TGI,CCRF-CEM,3.83 µM
same,GI50,OVCAR-3,1.67 µM
same,TGI,OVCAR-3,3.12 µM
same,GI50,MDA-MB-468,1.52 µM
same,TGI,MDA-MB-468,2.85 µM
same,GI50,MCF7,1.57 µM
same,TGI,MCF7,3.03 µM
same,GI50,UACC-62,2.02 µM
same,TGI,UACC-62,3.76 µM
same,GI50,T47D,2.07 µM
same,TGI,T47D,4.81 µM
same,GI50,COLO 205,1.89 µM
same,TGI,COLO 205,3.74 µM
same,GI50,RXF 393,1.66 µM
same,TGI,RXF 393,3.04 µM
same,GI50,UACC-257,2.1 µM
same,TGI,UACC-257,4.05 µM
same,GI50,K562,2.23 µM
same,TGI,K562,6.31 µM
same,GI50,ACHN,1.71 µM
same,TGI,ACHN,3.15 µM
same,GI50,U-251,1.54 µM
same,TGI,U-251,3.09 µM
same,GI50,SK-MEL-5,1.58 µM
same,TGI,SK-MEL-5,3.05 µM
same,GI50,OVCAR-5,1.6 µM
same,TGI,OVCAR-5,3.02 µM
same,GI50,CAKI-1,2.27 µM
same,TGI,CAKI-1,4.67 µM
same,GI50,LOX IMVI,1.68 µM
same,TGI,LOX IMVI,3.47 µM
same,GI50,NCI-H322M,1.93 µM
same,TGI,NCI-H322M,3.99 µM
same,GI50,M14,1.68 µM
same,TGI,M14,3.2 µM
same,GI50,HOP-62,2.05 µM
same,TGI,HOP-62,3.98 µM
same,GI50,OVCAR-8,2.03 µM
same,TGI,OVCAR-8,4.3 µM
same,GI50,[1],1.74 µM
same,TGI,[1],4.34 µM
same,GI50,SF-268,1.9 µM
same,TGI,SF-268,4.21 µM
same,GI50,HL-60(TB),1.78 µM
same,TGI,HL-60(TB),4.53 µM
same,GI50,MDA-MB-435,2.11 µM
same,TGI,MDA-MB-435,4.17 µM
same,GI50,NCI-H460,1.73 µM
same,TGI,NCI-H460,3.49 µM
same,GI50,NCI-H23,1.7 µM
same,TGI,NCI-H23,3.73 µM
same,GI50,IGROV-1,2.57 µM
same,TGI,IGROV-1,5.38 µM
same,GI50,SW-620,1.47 µM
same,TGI,SW-620,3.07 µM
same,GI50,NCI-H522,1.67 µM
same,TGI,NCI-H522,3.41 µM
same,GI50,HOP-92,2.76 µM
same,TGI,HOP-92,7.42 µM
same,GI50,A498,1.75 µM
same,TGI,A498,5.55 µM
same,GI50,A549,2.25 µM
same,TGI,A549,5.64 µM
same,GI50,KM12,1.75 µM
same,TGI,KM12,3.33 µM
same,GI50,PC-3,1.74 µM
same,TGI,PC-3,3.27 µM
same,GI50,MOLT-4,1.25 µM
same,TGI,MOLT-4,3.57 µM
same,GI50,SNB-75,1.49 µM
same,TGI,SNB-75,3.18 µM
same,GI50,NCI/ADR-RES,7.39 µM
